# Assay results from different studies.
# Lines come from different studies, so protocols differ.
# Target: Receptor tyrosine-protein kinase erbB-4 (ERBB4, Homo sapiens, UniProt Q15303)
SMILES,test,conditions,remaining binding [%]
O=C(NCCCN1CCOCC1)c1ccc(Nc2ncc(Cl)c(-c3ccc(Cl)s3)n2)cc1,"binding, competition with immobilised ligand",1 µM,100
Nc1c(C(=O)NCc2ccc(C(=O)NCCCC3CCCCC3)cc2)cnn1-c1ccccc1,"cell-free assay, competition with immobilised ligand",0.1 µM,89
CCN1CCN(Cc2ccc(C(=O)Nc3ccc(C)c(Oc4ccc5c(c4)CC(=O)N5)c3)cc2C(F)(F)F)CC1,"binding, competition with immobilised ligand",1 µM,100
CC1CCCN1c1nccc(-c2cnn3ncccc23)n1 (stereo not shown),binding,1 µM,98
O=C(N[C@H]1CCCCC/C=C\C2C[C@@]2(C(=O)O)NC(=O)[C@@H]2C[C@@H](Oc3ccncc3)CN2C1=O)OC1CCCC1 (stereo partly shown),"binding, competition with immobilised ligand",1 µM,100
c1cncc(-c2cccc(Nc3nccc(NC4CCCCC4)n3)c2)c1,"binding, competition with immobilised ligand",10 µM,85
C[C@H]1CCN(c2nccc(-c3cnn4ncccc34)n2)C1,binding,1 µM,81
O=C(NCC1CCOCC1)c1n[nH]cc1NC(=O)c1c(F)cccc1F,"binding, competition with immobilised ligand",1 µM,100
COc1ccc2c(c1)O[C@H](c1ccc(OC)c(OC)c1)C[C@@H]2NC(=O)C1(c2ccc3c(c2)OC(F)(F)O3)CC1,"cell-free assay, competition with immobilised ligand",1 µM,94
Nc1ncc2c(n1)-c1c([nH]c3ccc(C#CC4CC4)cc13)CCCC2,"binding, competition with immobilised ligand",1 µM,100
CN(C)c1nccc(-c2cnc3ncccn23)n1,binding,1 µM,89
COc1ccc2c(O[C@@H]3C[C@H]4C(=O)N[C@]5(C(=O)O)CC5/C=C\CCCCC[C@H](NC(=O)OC5CCCC5)C(=O)N4C3)cc(-c3csc(NC(=O)C(C)C)n3)nc2c1C (stereo partly shown),"cell-free assay, competition with immobilised ligand",1 µM,100
Cc1cnc(Nc2ccc(C(=O)N3CCC(N4CCCC4)CC3)cc2)nc1-c1cc2ccccc2s1,"binding, competition with immobilised ligand",1 µM,84
COc1cc(-c2cn(C3CCc4c(F)cccc4N(CC(F)(F)F)C3=O)nn2)ccc1-n1cnc(C)c1 (stereo not shown),"cell-free assay, competition with immobilised ligand",1 µM,100
C[C@@H](c1ccc(-n2cnc3c(N)ncnc32)cc1)N1CCc2nn(C)c(Cc3ccccc3)c2C1=O,"binding, competition with immobilised ligand",0.1 µM,73
C[C@H](NC(=O)c1cnc2n1[C@](C)(Cc1ccc(C#N)cc1)C(=O)N2c1cc(Cl)c(F)c(Cl)c1)C(=O)NC1(c2ccccn2)CC1,"cell-free assay, competition with immobilised ligand",1 µM,100
Cc1cnn2ncc(-c3ccnc(N(C)C)n3)c2c1,binding,1 µM,65
COc1cccc(CNC(=O)c2nc3scc(COCc4ccc(C(=O)O)cc4)c3c(=O)[nH]2)c1,"cell-free assay, competition with immobilised ligand",1 µM,86.1
CN(c1nccc(-c2cnn3ncccc23)n1)C1CC1,binding,1 µM,100
O=C(c1ccc(Nc2ncc(Cl)c(-c3ccc(Cl)s3)n2)cc1)N1CCC(N2CCCC2)CC1,"binding, competition with immobilised ligand",1 µM,100
N[C@H]1CCN(c2nccc(-c3cnn4ncccc34)n2)C1,binding,1 µM,84
COc1cnc(Nc2cccc(S(N)(=O)=O)c2)nc1N1CCN(c2ccccc2)C(=O)C1,"binding, competition with immobilised ligand",1 µM,100
